Values joined by “and” are separate entries in the source; they are usually repeats but may differ in a detail not shown here. Equal values may be shown once.
Tested on: Fibroblast
Assay: Multiplex assay against human fibroblast
Format: toxicity, cell-based
Procedure, shortened: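 At seeding, live cells were stained with Hoechst33342, BioTracker Green Microtubule Cytoskeleton Dye, MitoTracker Red and Annexin V Alexa Fluor 680. After compound addition they were imaged on a CQ1 microscope at 37°C and 5% CO2, and CellPathfinder machine-learning gating sorted them into Hoechst high-intensity objects or normal cells, with normal cells further split into healthy, pyknosed or fragmented nuclei and pyknosed cells into mitotic or apoptotic. Tubulin, mitochondrial-mass and membrane-permeability phenotypes are given as per cents of cells with healthy nuclei.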

[1] = 12 h, 1 µM, compound concentration 1 uM
[2] = 12 h, 10 µM, compound concentration 10 uM
[3] = 24 h, 1 µM, compound concentration 1 uM
[4] = 24 h, 10 µM, compound concentration 10 uM
[5] = 48 h, 1 µM, compound concentration 1 uM
[6] = 48 h, 10 µM, compound concentration 10 uM

S=C(NCCCc1c[nH]cn1)NCCCN(Cc1ccc(Cl)c(Cl)c1)c1ccc(Br)cn1
Population Apoptotic (%) [1]: 40% and 31%
Population Fragmented Nuclei (%) [1]: 13% and 30%
Population Healthy Nuclei (%) [1]: 71% and 50%
Population Hoechst High Intensity Objects (%) [1]: 5% and 4%
Population Membrane Permeable-Phenotype (%) [1]: 1% and 5%
Population Mitochondria Different-Phenotype (%) [1]: 5% and 6%
Population Mitotic Cells (%) [1]: 60% and 68%
Population Normal (%) [1]: 94% and 95%
Population Pyknosed Nuclei (%) [1]: 14% and 18%
Population Tubulin-Different-Phenotype (%) [1]: 26% and 37%
Total Cell Count [1]: 142 and 181
Population Apoptotic (%) [2]: 47% and 52%
Population Fragmented Nuclei (%) [2]: 27% and 34%
Population Healthy Nuclei (%) [2]: 56% and 53%
Population Hoechst High Intensity Objects (%) [2]: 3% and 5%
Population Membrane Permeable-Phenotype (%) [2]: 0%
Population Mitochondria Different-Phenotype (%) [2]: 15% and 10%
Population Mitotic Cells (%) [2]: 52% and 47%
Population Normal (%) [2]: 96% and 94%
Population Pyknosed Nuclei (%) [2]: 16% and 12%
Population Tubulin-Different-Phenotype (%) [2]: 89%
Total Cell Count [2]: 220 and 279
Population Apoptotic (%) [3]: 69% and 23%
Population Fragmented Nuclei (%) [3]: 15% and 30%
Population Healthy Nuclei (%) [3]: 74% and 57%
Population Hoechst High Intensity Objects (%) [3]: 4% and 1%
Population Membrane Permeable-Phenotype (%) [3]: 2%
Population Mitochondria Different-Phenotype (%) [3]: 2% and 6%
Population Mitotic Cells (%) [3]: 30% and 76%
Population Normal (%) [3]: 95% and 98%
Population Pyknosed Nuclei (%) [3]: 9% and 11%
Population Tubulin-Different-Phenotype (%) [3]: 28% and 42%
Total Cell Count [3]: 137 and 183
Population Apoptotic (%) [4]: 66% and 61%
Population Fragmented Nuclei (%) [4]: 22% and 27%
Population Healthy Nuclei (%) [4]: 61% and 59%
Population Hoechst High Intensity Objects (%) [4]: 1% and 4%
Population Membrane Permeable-Phenotype (%) [4]: 0% and 2%
Population Mitochondria Different-Phenotype (%) [4]: 19% and 7%
Population Mitotic Cells (%) [4]: 33% and 38%
Population Normal (%) [4]: 98% and 95%
Population Pyknosed Nuclei (%) [4]: 15% and 13%
Population Tubulin-Different-Phenotype (%) [4]: 93% and 95%
Total Cell Count [4]: 214 and 248
Population Apoptotic (%) [5]: 75% and 35%
Population Fragmented Nuclei (%) [5]: 27% and 30%
Population Healthy Nuclei (%) [5]: 67% and 59%
Population Hoechst High Intensity Objects (%) [5]: 3% and 4%
Population Membrane Permeable-Phenotype (%) [5]: 0% and 5%
Population Mitochondria Different-Phenotype (%) [5]: 0% and 3%
Population Mitotic Cells (%) [5]: 25% and 64%
Population Normal (%) [5]: 96% and 95%
Population Pyknosed Nuclei (%) [5]: 5% and 10%
Population Tubulin-Different-Phenotype (%) [5]: 24% and 36%
Total Cell Count [5]: 156 and 178
Population Apoptotic (%) [6]: 62% and 63%
Population Fragmented Nuclei (%) [6]: 27% and 31%
Population Healthy Nuclei (%) [6]: 59% and 60%
Population Hoechst High Intensity Objects (%) [6]: 6% and 5%
Population Membrane Permeable-Phenotype (%) [6]: 0%
Population Mitochondria Different-Phenotype (%) [6]: 7% and 1%
Population Mitotic Cells (%) [6]: 37% and 36%
Population Normal (%) [6]: 93% and 94%
Population Pyknosed Nuclei (%) [6]: 12% and 7%
Population Tubulin-Different-Phenotype (%) [6]: 91% and 86%
Total Cell Count [6]: 230 and 293

CC(C)c1ccc(/C=N/NC(=O)c2ccc(O)cc2)cc1
Population Apoptotic (%) [1]: 12.07% and 15.38%
Population Fragmented Nuclei (%) [1]: 10.89% and 4%
Population Healthy Nuclei (%) [1]: 60.4% and 76.5%
Population Hoechst High Intensity Objects (%) [1]: 0%
Population Membrane Permeable-Phenotype (%) [1]: 4.1% and 2.61%
Population Mitochondria Different-Phenotype (%) [1]: 6.56% and 9.15%
Population Mitotic Cells (%) [1]: 87.93% and 84.62%
Population Normal (%) [1]: 100%
Population Pyknosed Nuclei (%) [1]: 28.71% and 19.5%
Population Tubulin-Different-Phenotype (%) [1]: 12.3% and 17.65%
Total Cell Count [1]: 202 and 200
Population Fragmented Nuclei (%) [2]: 13.41% and 4.65%
Population Healthy Nuclei (%) [2]: 61.45% and 73.02%
Population Hoechst High Intensity Objects (%) [2]: 0%
Population Membrane Permeable-Phenotype (%) [2]: 8.18% and 2.55%
Population Mitochondria Different-Phenotype (%) [2]: 6.36% and 9.55%
Population Mitotic Cells (%) [2]: 95.56% and 77.08%
Population Normal (%) [2]: 100%
Population Pyknosed Nuclei (%) [2]: 25.14% and 22.33%
Population Tubulin-Different-Phenotype (%) [2]: 20% and 17.2%
Total Cell Count [2]: 179 and 215
Population Apoptotic (%) [3]: 15% and 14.81%
Population Fragmented Nuclei (%) [3]: 10.53% and 4.39%
Population Healthy Nuclei (%) [3]: 71.93% and 82.44%
Population Hoechst High Intensity Objects (%) [3]: 0%
Population Membrane Permeable-Phenotype (%) [3]: 1.83% and 3.55%
Population Mitochondria Different-Phenotype (%) [3]: 4.27% and 7.1%
Population Mitotic Cells (%) [3]: 85% and 85.19%
Population Normal (%) [3]: 100%
Population Pyknosed Nuclei (%) [3]: 17.54% and 13.17%
Population Tubulin-Different-Phenotype (%) [3]: 12.2% and 18.34%
Total Cell Count [3]: 228 and 205
Population Fragmented Nuclei (%) [4]: 10.93% and 4.82%
Population Healthy Nuclei (%) [4]: 66.12% and 76.75%
Population Hoechst High Intensity Objects (%) [4]: 0%
Population Membrane Permeable-Phenotype (%) [4]: 5.79% and 3.43%
Population Mitochondria Different-Phenotype (%) [4]: 7.44% and 5.14%
Population Mitotic Cells (%) [4]: 95.24% and 83.33%
Population Normal (%) [4]: 100%
Population Pyknosed Nuclei (%) [4]: 22.95% and 18.42%
Population Tubulin-Different-Phenotype (%) [4]: 14.88% and 16%
Total Cell Count [4]: 183 and 228
Population Apoptotic (%) [5]: 27.27% and 44.44%
Population Fragmented Nuclei (%) [5]: 8% and 5.96%
Population Healthy Nuclei (%) [5]: 87.11% and 89.91%
Population Hoechst High Intensity Objects (%) [5]: 0%
Population Membrane Permeable-Phenotype (%) [5]: 1.02% and 3.57%
Population Mitotic Cells (%) [5]: 72.73% and 55.56%
Population Normal (%) [5]: 100%
Population Pyknosed Nuclei (%) [5]: 4.89% and 4.13%
Population Tubulin-Different-Phenotype (%) [5]: 9.18% and 15.31%
Total Cell Count [5]: 225 and 218
Population Apoptotic (%) [6]: 40% and 30%
Population Fragmented Nuclei (%) [6]: 13.54% and 4.26%
Population Healthy Nuclei (%) [6]: 78.65% and 87.23%
Population Hoechst High Intensity Objects (%) [6]: 0%
Population Membrane Permeable-Phenotype (%) [6]: 3.31% and 2.44%
Population Mitochondria Different-Phenotype (%) [6]: 6.62% and 1.95%
Population Mitotic Cells (%) [6]: 60% and 70%
Population Normal (%) [6]: 100%
Population Pyknosed Nuclei (%) [6]: 7.81% and 8.51%
Population Tubulin-Different-Phenotype (%) [6]: 10.6% and 14.63%
Total Cell Count [6]: 192 and 235

Cn1cnc(-c2cnc(O[C@H]3CCN(C(=O)Cc4ccc(OC(F)(F)F)cc4)C[C@H]3F)c(C(N)=O)c2)c1
Population Apoptotic (%) [1]: 14%
Population Healthy Nuclei (%) [1]: 57.67% and 77.82%
Population Hoechst High Intensity Objects (%) [1]: 0%
Population Mitotic Cells (%) [1]: 86% and 87.5%
Population Normal (%) [1]: 100%
Population Pyknosed Nuclei (%) [1]: 26.46% and 13.39%
Population Apoptotic (%) [2]: 14.93% and 26.53%
Population Healthy Nuclei (%) [2]: 58.85% and 71.95%
Population Hoechst High Intensity Objects (%) [2]: 0%
Population Mitotic Cells (%) [2]: 85.07% and 73.47%
Population Normal (%) [2]: 100%
Population Pyknosed Nuclei (%) [2]: 29.65% and 22.17%
Population Apoptotic (%) [3]: 8.89% and 19.35%
Population Healthy Nuclei (%) [3]: 68.08% and 79.62%
Population Hoechst High Intensity Objects (%) [3]: 0%
Population Mitotic Cells (%) [3]: 91.11% and 80.65%
Population Normal (%) [3]: 100%
Population Pyknosed Nuclei (%) [3]: 21.13% and 11.7%
Population Healthy Nuclei (%) [4]: 69.48% and 75.54%
Population Hoechst High Intensity Objects (%) [4]: 0%
Population Mitotic Cells (%) [4]: 93.62% and 75.76%
Population Normal (%) [4]: 100%
Population Pyknosed Nuclei (%) [4]: 18.88% and 11.87%
Population Apoptotic (%) [5]: 25%
Population Healthy Nuclei (%) [5]: 78.48% and 79.12%
Population Hoechst High Intensity Objects (%) [5]: 0%
Population Mitotic Cells (%) [5]: 75% and 83.33%
Population Normal (%) [5]: 100%
Population Pyknosed Nuclei (%) [5]: 8.44% and 6.59%
Population Apoptotic (%) [6]: 33.33% and 57.14%
Population Healthy Nuclei (%) [6]: 77.93% and 84.75%
Population Hoechst High Intensity Objects (%) [6]: 0%
Population Mitotic Cells (%) [6]: 66.67% and 42.86%
Population Normal (%) [6]: 100%
Population Pyknosed Nuclei (%) [6]: 3.1% and 4.96%
